How the values were obtained:
[1] = target: Heat shock protein HSP 90-alpha (Homo sapiens, UniProt P07900); experiment: Inhibition of recombinant human full-length C-terminal Hsi-tagged HSP90alpha (1 to 732 residues) expressed in Escherichia coli measured after 2 to 3 hrs by FITC-labeled geldanamycin probe based fluorescence polarization assay
HCT-116 = experiment: Antiproliferative activity against human HCT-116 cells measured after 48 hrs by SRB assay; format: functional
Outline: (§1)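 Cells seeded and cultured overnight, then exposed to a gradient of compound concentrations for 48 h in medium with 5% FBS. A time-zero plate was fixed with 10% TCA at drug addition. After treatment, cells were fixed with 10% TCA and stained with 0.4% SRB in 1% acetic acid. Bound dye was dissolved in 10 mM trizma base, absorbance read at 515 nm, and GI50 derived. Each experiment was run at least three times.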

A549 = experiment: Antiproliferative activity against human A549 cells measured after 48 hrs by SRB assay; format: functional
Outline: as §1, with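 “acid.” for “acid. Bound dye was dissolved in 10 mM trizma base, absorbance read at 515 nm, and GI50 derived.”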

NCI-H460 = experiment: Antiproliferative activity against human NCI-H460 cells measured after 48 hrs by SRB assay; format: functional; outline: as §1
NCI-H1975 = experiment: Antiproliferative activity against human NCI-H1975 cells measured after 48 hrs by SRB assay; format: functional; outline: as §1

SMILES | IC50 [1] [nM] | GI50 (HCT-116) [nM] | GI50 (A549) [nM] | GI50 (NCI-H460) [nM] | GI50 (NCI-H1975) [nM]
CC(C)c1cc(C(=O)Nc2ccc(Cn3c(=O)c(F)cn(C4CCCO4)c3=O)cc2)c(O)cc1O (stereo not given) | > 1000 | > 10000 | > 10000 | > 10000 | > 10000
CC(C)c1cc(C(=O)N(Cc2ccc(C#N)cc2)c2ccc(Cn3c(=O)c(F)cn(C4CCCO4)c3=O)cc2)c(O)cc1O (stereo not given) | 45.3 | 410 | 350 | 200 | 130
CCCN(C(=O)c1cc(C(C)C)c(O)cc1O)c1ccc(Cn2c(=O)c(F)cn(C3CCCO3)c2=O)cc1 (stereo not given) | 48.2 | 960 | 650 | 520 | 340
C=CCN(C(=O)c1cc(C(C)C)c(O)cc1O)c1ccc(Cn2c(=O)[nH]cc(F)c2=O)cc1 | 48 | 80 | 100 | 70 | 50
CC(C)c1cc(C(=O)N(C)c2ccc(Cn3c(=O)c(F)cn(C4CCCO4)c3=O)cc2)c(O)cc1O (stereo not given) | 40.9 | 120 | 90 | 70 | 60
O=c1[nH]c(=O)n(C2CCCO2)cc1F (stereo not given) [TEGAFUR] | – | > 10000 | > 50000 | – | –
C#CCN(C(=O)c1cc(C(C)C)c(O)cc1O)c1ccc(Cn2c(=O)[nH]cc(F)c2=O)cc1 | 54.4 | 40 | 30 | 70 | 20
COc1c(C)cnc(Cn2cnc3c(Cl)nc(N)nc32)c1C [BIIB021] | – | 150 | – | 210 | 200

Reference: ChEMBL document CHEMBL4765388, “Fluoropyrimidin-2,4-dihydroxy-5-isopropylbenzamides as antitumor agents against CRC and NSCLC cancer cells” (Eur J Med Chem, 2020)
